Experimental data from article PMC9041360 (RSC Advances, 2021).
Where two headings read alike, the source gives them in different places.

Columns and labels:
[1] = system: HeLa cells; settings: read-out: IC50 cytotoxicity against HeLa cells; HeLa cells ref 40; cited from earlier work
[2] = system: Saccharomyces cerevisiae P23; test: Membrane permeabilization assay; type: cell-based; settings: S. cerevisiae, 5 and 10 μM
How it was run: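 S. cerevisiae P23 was grown aerobically in YEPG at 30 °C to mid-log phase (OD450 about 0.5). Cells were harvested, washed and resuspended to OD450 about 0.2 in 0.15 M citrate–phosphate buffer, pH 6.0, with 0.5% glucose and 10 μM propidium iodide. Test compound was added at 1, 5 or 10 μM final. PI uptake was followed as fluorescence (ex 515/em 620) at 25 °C. Controls: 10 μM melittin (positive) and buffer (baseline). Two sets of experiments, with no background subtraction.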

[3] = system: HeLa cells; test: Cellular morphology by light microscopy; type: cell-based, human; settings: 48 h of exposure, concentrations from 2.5 to 20 μM
How it was run: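 HeLa cells in RPMI were seeded at 5 × 10^3 cells per well on poly-D-lysine-coated glass-bottom imaging plates. Next day they were treated with 20, 5 or […] μM test compound. Live-cell imaging used an inverted microscope with an incubation chamber supplied with 5% CO2 and a 100× oil objective. Images were taken after 48 h of treatment.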

[4] = system: HeLa cells; test: Cytotoxicity testing using MTT, dose–response; type: cell-based, human
How it was run: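 HeLa cells grown in RPMI 1640 with 10% FBS, 2 mM L-glutamine and 1% antibiotics at 37 °C, 5% CO2. Seeded at 10 × 10^3 cells per well and left to adhere overnight. The whole medium was replaced with test compound in medium for 48 h. MTT (4 mg mL−1 in PBS) was added for 4 h, then cells were centrifuged and formazan dissolved in DMSO. Absorbance at 590/640 nm. Viability given as percent of untreated control.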

[5] = Lipid bilayer experiments; settings: planar DOPC/DOPE membranes, 50 mV
How it was run: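 Black lipid bilayers were painted from 3% (w/v) DOPC/DOPE 2:1 (w/w) in n-decane/butanol 9:1 across a 0.5 mm aperture. Both compartments held 10 mM Tris, 1 M KCl, pH 7.4, at 25 °C. Test compound (5 or 10 μM) was added to the cis side. Current was recorded with Ag/AgCl electrodes at 50 mV, cis positive, with traces of 120 s.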

[6] = system: Alternaria alternata (BCC020_0609); test: Antifungal activity, broth two-fold microdilution; type: cell-based; settings: 30 °C, 48 h, tested 75 to 0.036 μM; NA = no activity at 75 μM
How it was run: (§1)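 Two-fold broth microdilution per CLSI M100-S20. Compounds were serially diluted from 75 to 0.036 μM in Mueller Hinton broth with 2% glucose. Inoculum from an overnight culture, about 5 × 10^5 CFU mL−1 final. Incubated aerobically at 30 °C for 48 h. Solvent control: medium with 50% DMSO in methanol. Fluconazole (32 to 0.0625 μg mL−1) served as positive control. MIC was the lowest concentration showing some growth inhibition. Triplicate.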

[7] = system: Aspergillus fumigatus (BCC020_2845); test: Antifungal activity, broth two-fold microdilution; type: cell-based; settings: 30 °C, 48 h, tested 75 to 0.036 μM; NA = no activity at 75 μM
How it was run: as §1

[8] = system: HeLa cells; test: Membrane damage by LDH leakage; type: cell-based, human
How it was run: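 HeLa cells were seeded at 1 × 10^4 per well. At 30 min, 45 min, 1, 2, 3 and 6 h after treatment, LDH release was measured with the CytoTOX One membrane-integrity kit. Lysis solution gave maximum leakage. Fluorescence (ex 560/em 590) was expressed as percent of maximum LDH leakage.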

[9] = system: HeLa cells; test: Recovery experiments; type: cell-based, human; settings: 5 and 10 μM, exposure 1–8 h, then 48 h recovery, MTT

Row | Substance | IC50 [1] [nM] | membrane permeabilization, PI entry into yeast cells (in words) [2] | cellular morphology (in words) [3] | reduction of cell viability / inhibition ([4]; MTT, 48 h, at higher concentrations (5–20 μM)) [%] | IC50 ([4]; read-out: IC50 against HeLa cells (MTT assay), 48 h treatment) [nM] | pore-forming activity / membrane permeabilization (in words) ([5]; 5 μM) | typical transmembrane electrical current ([5]; 10 μM) | MIC A. alternata [6] [µM] | MIC A. fumigatus [7] [µM] | LDH leakage (in words) ([8]; early time points up to 2 h) | LDH accumulated in the medium, % of positive control ([8]; only after 3 h) | cell viability after compound washout and recovery (in words) [9]
1 | Iturin A | 1730 |  |  |  |  |  |  |  |  |  |  | 
2 | minutissamide A [Compound 1] |  | No membrane disruption was detectable | cell shrinkage and membrane rupture | 70 | 2800 | almost completely inactive | about 10 pA | 75 | 37.5 | No LDH leakage | up to 30% | easily tolerated by the cells for the first two hours
